Measured values taken from ChEMBL document CHEMBL4304827, “Design, synthesis and evaluation of structurally diverse chrysin-chromene-spirooxindole hybrids as anticancer agents” (Bioorg Med Chem, 2019).

Experiments:
A549 [1] = test: Induction of apoptosis in human A549 cells incubated for 24 hrs by annexin V FITC and PI staining based flow cytometry; type: functional, cell-based
A549 [2] = test: Antimigratory activity in human A549 cells assessed as reduction in wound healing incubated for 36 hrs by wound healing assay; type: functional, cell-based
Method in brief: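 Confluent A549 monolayers, seeded at 1 × 10^5 cells/well, were scratched with a pipette tip. Medium was replaced with medium containing various concentrations and cells were incubated 36 h. Migration area was measured by microscopy and expressed as a percentage of control (control = 100%). Mean ± SD, ≥3 independent experiments.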

A549 [3] = test: Antiproliferative activity against human A549 cells assessed as reduction in cell proliferation incubated for 48 hrs by MTT assay; type: functional, cell-based; settings: A549, 48 h
Method in brief: (§1)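 Log-phase cells were plated at 5 × 10^3/well in RPMI-1640 with 10% FBS and cultured 24 h. Compounds were added at graded concentrations (DMSO <0.1%) for 48 h. MTT (5 mg/mL) was added for about 4 h, formazan was dissolved in DMSO and A490 was read. IC50 was calculated from ≥3 independent experiments and reported as mean ± SD. Chrysin served as positive control.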

PC-3 = test: Antiproliferative activity against human PC3 cells assessed as reduction in cell proliferation incubated for 48 hrs by MTT assay; type: functional, cell-based; settings: PC-3, 48 h; method in brief: as §1
MRC5 = test: Cytotoxicity against human MRC5 cells assessed as reduction in cell proliferation incubated for 48 hrs by MTT assay; type: cell-based; settings: MRC5, 48 h; method in brief: as §1
A549 [4] = test: Inhibition of colony formation in human A549 cells cultured in plate assessed as decrease in size and number of colonies formed incubated for 10 days by crystal violet staining based fluorescence microscopy; type: functional, cell-based
Method in brief: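 Log-phase A549 cells were seeded at 1 × 10^3/well and cultured 24 h. Medium containing various concentrations was added and cells were grown 10 days. Colonies were fixed in 4% paraformaldehyde for 30 min, stained with 0.1% crystal violet and imaged by microscopy. Colony percentage was calculated relative to control colonies. Mean ± SD, ≥3 experiments.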

A549 [5] = test: Induction of apoptosis in human A549 cells assessed as increase in caspase 3 activity incubated for 24 hrs by colorimetry; type: functional, cell-based
Method in brief: (§2)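 A549 cells were plated at 3 × 10^5/well and cultured 12 h, then treated with various concentrations for 24 h. Cells were lysed on ice for 60 min. Lysate containing 200 μg protein was incubated with caspase-3, -8 or -9 colorimetric substrate at 37 °C for 4 h in the dark, and A405 was read. Activation = (treated − blank)/(control − blank). Mean ± SD, ≥3 experiments.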

A549 [6] = test: Induction of apoptosis in human A549 cells assessed as viable cells at 25 uM incubated for 24 hrs by annexin V FITC and PI staining based flow cytometry (reference value: 95.7%); type: functional; settings: A549, 24 h, read-out: Activity
A549 [7] = test: Induction of apoptosis in human A549 cells assessed as early apoptotic cells at 25 uM incubated for 24 hrs by annexin V FITC and PI staining based flow cytometry (reference value: 0.53%); type: functional
A549 [8] = test: Induction of apoptosis in human A549 cells assessed as late apoptotic cells at 5 uM incubated for 24 hrs by annexin V FITC and PI staining based flow cytometry (reference value: 1.32%); type: functional
A549 [9] = test: Induction of apoptosis in human A549 cells assessed as late apoptotic cells at 25 uM incubated for 24 hrs by annexin V FITC and PI staining based flow cytometry (reference value: 1.32%); type: functional
A549 [10] = test: Induction of apoptosis in human A549 cells assessed as necrotic cells at 25 uM incubated for 24 hrs by annexin V FITC and PI staining based flow cytometry (reference value: 2.43%); type: functional
A549 [11] = test: Induction of ROS production in human A549 cells incubated for 24 hrs by DCFH-DA staining based fluorescence microscopy; type: functional, cell-based
Method in brief: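 A549 cells were plated at 3 × 10^5/well and cultured 12 h, then treated with various concentrations for 24 h. They were washed in serum-free medium and loaded with DCFH-DA (10 μM) for 20 min at 37 °C in the dark. DCF fluorescence was imaged by fluorescence microscopy.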

A549 [12] = test: Induction of apoptosis in human A549 cells assessed as increase in caspase 3 activity at 100 uM incubated for 24 hrs by colorimetry relative to control; type: functional; method in brief: as §2
A549 [13] = test: Induction of apoptosis in human A549 cells assessed as increase in caspase 8 activity at 100 uM incubated for 24 hrs by colorimetry relative to control; type: functional; method in brief: as §2
A549 [14] = test: Induction of apoptosis in human A549 cells assessed as increase in caspase 9 activity at 100 uM incubated for 24 hrs by colorimetry relative to control; type: functional; method in brief: as §2
A549 [15] = test: Induction of apoptosis in human A549 cells assessed as increase in caspase 9 activity incubated for 24 hrs by colorimetry; type: functional, cell-based; method in brief: as §2
A549 [16] = test: Induction of apoptosis in human A549 cells assessed as downregulation of Akt protein expression incubated for 24 hrs by Western blot analysis; type: functional, cell-based
Method in brief: (§3)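 A549 cells were treated with various concentrations for 24 h and lysed in RIPA buffer with 1 mM PMSF. Protein (20 μg) was resolved on 8-12% SDS-PAGE and transferred to PVDF. Membranes were blocked in 5% milk and probed with primary antibodies overnight at 4 °C, then with anti-rabbit secondary. Bands were quantified by densitometry. Mean ± SD, ≥3 experiments.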

A549 [17] = test: Induction of apoptosis in human A549 cells assessed as downregulation of 5-Lox protein expression incubated for 24 hrs by Western blot analysis; type: functional, cell-based; method in brief: as §3
A549 [18] = test: Induction of apoptosis in human A549 cells assessed as upregulation of Bax protein expression incubated for 24 hrs by Western blot analysis; type: functional, cell-based; method in brief: as §3
A549 [19] = test: Antimigratory activity in human A549 cells assessed as reduction in cell migration incubated for 36 hrs by transwell migration assay; type: functional, cell-based
Method in brief: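 Cells were suspended at 1 × 10^4/mL in RPMI-1640 with 1% FBS and seeded in the upper chamber. For the invasion assay the upper chamber was coated with Matrigel. The lower chamber held medium with 10% FBS. Compound was given at various concentrations for 36 h. Membranes were methanol-fixed and stained with 0.1% crystal violet. Cells on the lower side were counted relative to control (100%). Mean ± SD, ≥3 experiments.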

A549 [20] = test: Induction of apoptosis in human A549 cells assessed as downregulation of Bcl2 protein expression at 10 uM by Western blot analysis; type: functional, cell-based; settings: TDE = time-dependent effect
Method in brief: as §3, with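 “exposed to 10 μM” for “treated with various concentrations”, “different times” for “24 h”, “separated” for “resolved”, “incubated” for “probed”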

A549 [21] = test: Induction of apoptosis in human A549 cells assessed as downregulation of Akt protein expression at 10 uM by Western blot analysis; type: functional, cell-based; settings: TDE = time-dependent effect
Method in brief: as §3, with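 “exposed to 10 μM” for “treated with various concentrations”, “different times” for “24 h”, “separated” for “resolved”, “incubated” for “probed”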

A549 [22] = test: Induction of apoptosis in human A549 cells assessed as downregulation of 5-Lox protein expression at 10 uM by Western blot analysis; type: functional, cell-based; settings: TDE = time-dependent effect
Method in brief: as §3, with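 “exposed to 10 μM” for “treated with various concentrations”, “different times” for “24 h”, “separated” for “resolved”, “incubated” for “probed”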

A549 [23] = test: Induction of apoptosis in human A549 cells assessed as upregulation of Cyt c protein expression at 10 uM by Western blot analysis; type: functional, cell-based; settings: TDE = time-dependent effect
Method in brief: as §3, with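 “exposed to 10 μM” for “treated with various concentrations”, “different times” for “24 h”, “separated” for “resolved”, “incubated” for “probed”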

SMILES: CN1C(=O)C2(C(C#N)=C(N)Oc3cc4oc(-c5ccccc5)cc(=O)c4c(O)c32)c2cc(Br)ccc21 (stereo not given)
- Activity (A549 [1]): Dose-dependent effect
- inhibition (A549 [2]): Dose-dependent effect
- IC50 (A549 [3]): 3.15 µM
- IC50 (PC-3): 20.3 µM
- IC50 (MRC5): > 100 µM
- inhibition (A549 [4]): Dose-dependent effect
- Activity (A549 [5]): Dose-dependent effect
- viability at 25 µM (A549 [6]): 73.5%
- Activity (A549 [7]): 9.8%
- Activity (A549 [8]): 6.73%
- Activity (A549 [9]): 13.7%
- Activity (A549 [10]): 2.97%
- Activity (A549 [11]): Dose-dependent effect
- fold change (FC) (A549 [12]): 5.24
- fold change (FC) (A549 [13]): 2.98
- fold change (FC) (A549 [14]): 1.81
- Activity (A549 [15]): Dose-dependent effect
- inhibition (A549 [16]): Dose-dependent effect
- inhibition (A549 [17]): Dose-dependent effect
- Activity (A549 [18]): Dose-dependent effect
- inhibition (A549 [19]): Dose-dependent effect
- inhibition (A549 [20]): Tde
- inhibition (A549 [21]): Tde
- inhibition (A549 [22]): Tde
- Activity (A549 [23]): Tde
